Laboratory results from ChEMBL document CHEMBL3872222, “Synthesis of novel curcuminoids accommodating a central β-enaminone motif and their impact on cell growth and oxidative stress” (Eur J Med Chem, 2016).
≈ marks a conversion by molar mass, not a printed value.

What was measured:
[1] = Solubility of the compound in serum-free DMEM assessed as compound concentration required for crystal formation measured after 1 day by microscopic analysis; type: physicochemical; details: 24 h
In short: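 Compound at 0, 0.5, 1, 5, 10, 25 and 50 μM in serum-free DMEM incubated 1 day at 37 °C, 10% CO2, then examined for crystal formation.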

[2] = Antioxidant activity assessed as inhibition of DPPH radical activity at 1 uM measured after 30 mins under dark conditions by spectrophotometric analysis relative to control; type: functional
[3] = Growth inhibition of CHOK1 cells assessed as mitochondrial activity measured after 72 hrs by MTT assay; type: functional, cell-based; details: Cricetulus griseus, CHO-K1, 72 h
In short: (§1)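 Seeded 20000 cells/well in DMEM+glutamax, NEAA, P/S, FBS; after 1 day treated 1, 5, 10, 25 μM in serum-free medium (DMSO under 0.1%) for 3 days. MTT (5 mg/ml in PBS) 2 h at 37 °C, 10% CO2 in dark; formazan dissolved in DMSO, absorbance 570 nm; triplicate; IC50 derived.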

[4] = Antioxidant activity assessed as trolox equivalent of ferric ion reducing activity using Fe3+-TPTZ by measuring Fe2+-TPTZ formation after 4 mins by UV-vis spectrophotometry based FRAP assay; type: functional
In short: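 FRAP reagent: 300 mM acetate buffer, 10 mM TPTZ in ethanol and 20 mM FeCl3 (in dilute HCl) combined 10:1:1, TPTZ and iron freshly made. Sample mixed 1:9 with reagent; absorbance 593 nm after 4 min. Expressed as trolox equivalents per μM from slope of linear plot versus analog concentration.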

[5] = Growth inhibition of CHOK1 cells measured after 72 hrs by SRB assay; type: functional, cell-based; details: Cricetulus griseus, CHO-K1, 72 h
In short: (§2)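 20000 cells/well treated after 1 day at 1, 5, 10, 25 μM, serum-free, for 3 days. Fixed with 50% TCA 1 h at 4 °C, stained 30 min with 0.4% sulforhodamine B in 1% acetic acid, rinsed with 1% acetic acid, dye dissolved in 10 mM Tris, absorbance 490 nm; triplicate; IC50 derived.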

[6] = Growth inhibition of human HT-29 cells measured after 72 hrs by SRB assay; type: functional, cell-based; details: HT-29, 72 h; in short: as §2
[7] = Growth inhibition of undifferentiated human Caco2 cells assessed as mitochondrial activity measured after 72 hrs by MTT assay; type: functional, cell-based; details: Caco-2, 72 h; in short: as §1
[8] = Growth inhibition of undifferentiated human Caco2 cells measured after 72 hrs by SRB assay; type: functional, cell-based; details: Caco-2, 72 h; in short: as §2
[9] = Growth inhibition of differentiated human Caco2 cells assessed as mitochondrial activity measured after 72 hrs by MTT assay; type: cell-based; details: Caco-2, 72 h; in short: as §1
[10] = Growth inhibition of differentiated human Caco2 cells measured after 72 hrs by SRB assay; type: cell-based; details: Caco-2, 72 h; in short: as §2
[11] = Growth inhibition of human HT-29 cells assessed as mitochondrial activity measured after 72 hrs by MTT assay; type: functional, cell-based; details: HT-29, 72 h; in short: as §1
[12] = Growth inhibition of human EAhy926 cells assessed as mitochondrial activity measured after 72 hrs by MTT assay; type: cell-based; details: EA.hy 926, 72 h; in short: as §1
[13] = Growth inhibition of human EAhy926 cells measured after 72 hrs by SRB assay; type: cell-based; details: EA.hy 926, 72 h; in short: as §2
EA.hy 926 [14] = assay: Effect on oxidative stress in human EAhy926 cells assessed as intracellular ROS level at 1 uM after overnight incubation by DCFH-DA staining based fluorescence assay relative to control; type: functional
In short: (§3)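 Cells grown in DMEM+glutamax, 1% NEAA, 1% P/S, 10% FBS; seeded 20000/well, treated at confluency overnight in serum-free medium, DMSO under 0.1% final. Loaded with 20 μM DCFH-DA 30 min at 37 °C, 10% CO2; washed, phenol red-free medium 1 h, then serum-free medium; fluorescence ex 485/em 535 nm. Percent of untreated; two-tailed unequal-variance t-test, n≥6.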

CHO [15] = assay: Effect on oxidative stress in CHO cells assessed as intracellular ROS level at 1 uM after overnight incubation by DCFH-DA staining based fluorescence assay relative to control; type: functional, Cricetulus griseus; in short: as §3
CHO [16] = assay: Effect on oxidative stress in CHO cells assessed as intracellular ROS level at 10 uM after overnight incubation by DCFH-DA staining based fluorescence assay relative to control; type: functional, Cricetulus griseus; in short: as §3
Caco-2 [17] = assay: Effect on oxidative stress in undifferentiated human Caco2 cells assessed as intracellular ROS level at 1 uM after overnight incubation by DCFH-DA staining based fluorescence assay relative to control; type: functional; in short: as §3
Caco-2 [18] = assay: Effect on oxidative stress in undifferentiated human Caco2 cells assessed as intracellular ROS level at 10 uM after overnight incubation by DCFH-DA staining based fluorescence assay relative to control; type: functional; in short: as §3
HT-29 [19] = assay: Effect on oxidative stress in human HT-29 cells assessed as intracellular ROS level at 1 uM after overnight incubation by DCFH-DA staining based fluorescence assay relative to control; type: functional; in short: as §3
HT-29 [20] = assay: Effect on oxidative stress in human HT-29 cells assessed as intracellular ROS level at 10 uM after overnight incubation by DCFH-DA staining based fluorescence assay relative to control; type: functional; in short: as §3
EA.hy 926 [21] = assay: Effect on oxidative stress in human EAhy926 cells assessed as intracellular ROS level at 10 uM after overnight incubation by DCFH-DA staining based fluorescence assay relative to control; type: functional; in short: as §3

SMILES | solubility [1] | inhibition [2] | IC50 [3] | Activity [4] | IC50 [5] | IC50 [6] | IC50 [7] | IC50 [8] | IC50 [9] | IC50 [10] | IC50 [11] | IC50 [12] | IC50 [13] | Activity (EA.hy 926 [14]) | Activity (CHO [15]) | Activity (CHO [16]) | Activity (Caco-2 [17]) | Activity (Caco-2 [18]) | Activity (HT-29 [19]) | Activity (HT-29 [20]) | other results
CC(C)CNC(=C\C(=O)/C=C/c1ccc(O)cc1)/C=C/c1ccc(O)cc1 | 25 µM (≈ 9.09 µg/mL) | 0.02% | 17.9 µM | 0.19 µMequiv/µM | 23.7 µM | 22.5 µM | 23 µM | 18.5 µM | > 25 µM | > 25 µM | 20.1 µM | > 25 µM | > 25 µM | 100% | 109% | 97% | 100% | 82% | 77% | 75% | Activity (EA.hy 926 [21]): 119%
O=C(/C=C(/C=C/c1ccc(O)cc1)NC1CCCCC1)/C=C/c1ccc(O)cc1 | 5 µM (≈ 1.95 µg/mL) | 0.03% | 9.2 µM | 0.56 µMequiv/µM | 11.6 µM | 5.9 µM | 7.8 µM | 6.9 µM | > 25 µM | > 25 µM | 4 µM | 3.3 µM | 4.2 µM | 129% | 111% | 150% | 97% | 82% | 77% | 80% | Activity (EA.hy 926 [21]): 299%
CCCCNC(=C\C(=O)/C=C/c1ccc(O)c(OC)c1)/C=C/c1ccc(O)c(OC)c1 | 5 µM (≈ 2.12 µg/mL) | 0.08% | 7 µM | 1.29 µMequiv/µM | 20.4 µM | 21.2 µM | > 25 µM | 23.8 µM | > 25 µM | > 25 µM | 19.7 µM | > 25 µM | > 25 µM | 110% | 129% | 110% | 91% | 83% | 99% | 98% | Activity (EA.hy 926 [21]): 439%
CCCNC(=C\C(=O)/C=C/c1ccc(O)c(OC)c1)/C=C/c1ccc(O)c(OC)c1 | 50 µM (≈ 20.5 µg/mL) | 0.1% | > 25 µM | 0.87 µMequiv/µM | > 25 µM | > 25 µM | > 25 µM | 22 µM | > 25 µM | > 25 µM | 22.7 µM | > 25 µM | > 25 µM | 78% | 116% | 118% | 97% | 88% | 88% | 92% | Activity (EA.hy 926 [21]): 141%
CC(=O)Oc1ccc(/C=C/C(=O)/C=C(/C=C/c2ccc(OC(C)=O)cc2)NCC(C)C)cc1 | 25 µM (≈ 11.2 µg/mL) | 0% | > 25 µM | 0.01 µMequiv/µM | > 25 µM | 22.6 µM | > 25 µM | > 25 µM | > 25 µM | > 25 µM | 13.7 µM | > 25 µM | > 25 µM | 60% | 152% | 142% | 102% | 85% | 92% | 99% | Activity (EA.hy 926 [21]): 53%
COc1cc(/C=C/C(=O)/C=C(/C=C/c2ccc(OC(C)=O)c(OC)c2)NC2CCCCC2)ccc1OC(C)=O | 5 µM (≈ 2.67 µg/mL) | 0.01% | 10.1 µM | 0.04 µMequiv/µM | > 25 µM | > 25 µM | 9.7 µM | 4.4 µM | > 25 µM | > 25 µM | > 25 µM | > 25 µM | > 25 µM | 101% | 89% | 122% | 89% | 62% | 96% | 94% | Activity (EA.hy 926 [21]): 113%
